Data published in the EternaBench riboswitch data.

Tested on: MS2 coat protein
Assay: apparent Kd, MS2 coat protein; higher = weaker binding; RNA-MaP array; FMN 200 µM where present
In short: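 In 100 mM Tris-HCl pH 7.5, 80 mM KCl, 4 mM MgCl2, BSA, DTT, yeast tRNA and Tween-20, SNAP-549-labelled MS2 coat protein was titrated from 0.7 or 1.5 nM, doubling to 3 µM, over designs transcribed by stalled E. coli RNA polymerase on Illumina sequencing-chip clusters. This was done first without ligand, then with ligand held constant. After green signal was normalised to red-channel RNA signal and control-cluster median Fmax, the apparent Kd was taken as the median of filtered per-cluster binding-curve fits.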

[1] = designed as: OFF switch for flavin mononucleotide, no ligand
[2] = ligand present: flavin mononucleotide, designed as: OFF switch for flavin mononucleotide
[3] = designed as: ON switch for flavin mononucleotide, no ligand
[4] = ligand present: flavin mononucleotide, designed as: ON switch for flavin mononucleotide

Row | Sequence | apparent Kd [1] | apparent Kd [2] | apparent Kd [3] | apparent Kd [4]
1 | GGGUGACAUGAGGAUCACCCAUGUGAGGAUAUCUGGAUACUCUUUAUUUUAGAUAUCCAGAGAAGGCACACCCU | 501 nM | 306 nM |  | 
2 | AUUACAUGAGGAUCACCCAUGUACAGCACGUUUCAAUACAGUGAGGAUAUACGAAAUGUAGGAACGUAGAAGGCACUGGGUGCA |  |  | 265 nM | 68.1 nM
3 | AAUAACAGAGGAUAUGCAAAAAUAAGCGGAAACGCAAGAAAACAUGAGGAUCACCCAUGUAGAAGGCUGGAUAA | 23.6 nM | 17.6 nM |  | 
4 | CCGCUGUUAGGAUAUCUGAAGCUUCAAUGGAAGUCUUCAUUGGAGAAGGGACAUGAGGAUCACCCAUGUAGGGA | 192 nM | 253 nM |  | 
5 | GUUAUAUUUAGUUCAUACUAUAUGAUAGAAGGUGAAAUAUAGACAUGAGGAUCACCCAUGUAAUUCAAGGAUAUGUAGUUACUC |  |  | 29.9 nM | 21.5 nM
6 | UUAAAUCAUGUAGGAUAUGCAUGGCGAAGCUACGCAGAAGGACAUGAGGAUCACCCAUGUUAUAGGUACCCAGUUCGGUGCCAA | 115 nM | 200 nM |  | 
7 | AGUAGAUCAGGAUAUACGUGAAAGGUCAAAGUGUCCCUACUACAUGAGGAUCACCCAUGUAGAAGGGAUCUACA | 13.4 nM | 14.6 nM |  | 
8 | AUGCUUCACACAGGAUAUUACAACAUGAGGAUCACCCAUGUACAUGACAUGACGAUCACGCAUGUUAAGAAGGGUGUGAAGCAU | 587 nM | 449 nM |  | 
9 | UUGGACGUCGUAGGAUAUGUAGGAUAUUACUACAUGAGGAUCACCCAUGUUGACAUGGAAGAAGGACAGAAGGACGAUGUCCAU |  |  | 638 nM | 6.52 nM
10 | GGUGCGUAUGUGAGGAUAUGCUGGUCCUUGGAUCAGCAGAAGGCACAUGAGGAUCACCCAUGUGGUGUCGUUCC | 397 nM | 29.3 nM |  | 
11 | UCCGGACAUGAGGAUCACCCAUGUCAGGAUAUACCCGAGGCAGCGAACUCGCUAGCCAGUAGAAGGGACAUGGU | 19.8 nM | 20.8 nM |  | 
12 | CCCGUGUGAGGAUAUCGUUCGCUUGGCGUUUGUCGGGUGGGCGAGAAGGUACAUGAGGAUCACCCAUGUGCGGG | 172 nM | 422 nM |  | 
13 | AUCAGCUUGUCAGGAUAUACGUCACUGCGUCAGCAGUGUGGUAAGAUCACAUGAGGAUCACCCAUGUAGAAGGGACGAGCUGAU | 12.9 nM | 321 nM |  | 
14 | AGGAUACACCAGAAGGACAUGAGGAUCACCCAUGUAGGAUAUGGGUACGCCGACAUUAGUCUGCUCUCGGUAGACUUUCCUGAU |  |  | 75.1 nM | 10.4 nM
15 | GGAUGACAAAGUCAUCCUAUUCGAACAUGAGGAUCACCCAUGUAGGAUAUGGUACUCAAAGAGUACCAGAAGGACAUGUGCUUU | 36.2 nM | 127 nM |  | 
16 | GCGAAUCAGUGAGGAUAUACAUAAUUUAUACCUGUAGAAGGCACAAACCUCAAGACAUGAGGAUCACCCAUGUGACAUAUCGCU | 43.3 nM | 66.8 nM |  | 
17 | CUAAUGUAGACAGGAUAUCCUGGACAUGAGGAUCACCCAUGUGCAUAAAAUGGAGAAGGGUCACGGAGGCCCUGUGGGCAGGGU |  |  | 46.3 nM | 9.9 nM
18 | GGUGCUAUGUAGAAGGCAGAUCUGAUUCAGAUCUGAGGAUAUACAUGAGGAUCACCCAUGUUAUGCACCAGCACGAGAGUGCAG | 8.07 nM | 14 nM |  | 
19 | CCGGAAAUGGAGGAUAUCGUAUCGGAUACGAUACGAGAAGGCUAUACAUGAGGAUCACCCAUGUGUCCUACCGG | 12.6 nM | 20.1 nM |  | 
20 | AAGAUACUUACAGGAUAUAGGGCAUAGGGUGCCCUAGAAGGGUGAACAUGAGGAUCACCCAUGUAUGUAUCAGAUUAGAAGGCA |  |  | 53.3 nM | 41.8 nM
21 | GAGGAGGUAGGAUAUACGAUAAUAUAGGGUAGAUAUAUAACACAUGAGGAUCACCCAUGUAGAAGGACCAGGAG | 34.4 nM | 62.4 nM |  | 
22 | UUGGACGUCGUAGGAUAUGUAGGAUAUUCCUACAUGAGGAUCACCCAUGUUGACAUGGAAGAAGGACAGAAGGACGAUCUCCAU |  |  | 360 nM | 5.49 nM
23 | GUCAUGUUAGGAUAUCUGGCAUGUGACUUCGGUCACUGUCCAGAGAAGGAACAUGAGGAUCACCCAUGUUGGAC | 75.1 nM | 57.1 nM |  | 
24 | GAGCGGGAAACAUGAGGAUCACCCAUGUAAUAAGUCCUCAAGUAGGAUAUGCACACGAGAAGUGUGCAGAAGGGCUACCCGGUC | 20.9 nM | 28.8 nM |  | 
25 | CUAUCGUUGCAGAAGGUUAAAUAAUUUCUCAUCUUGUUUACAUGAGGAUCACCCAUGUAUUUGUUGAAGGAUAUGCAAGUGUUG | 12.5 nM | 11 nM |  | 
26 | GUGUCUUGGGAGAAGGCCGAUAGCAAAGCUAUCGGAGGAUAUUCAUACCGGAAACGGACAUGAGGAUCACCCAUGUGGCACAAA |  |  | 1130 nM | 36.8 nM
27 | CCUCCACAUGAGGAUCACCCAUGUCAGGAUAUCGUGUGUUUUUUUUCGGUCGUGCGUGCGAGAAGGGACGUCUU | 25.9 nM | 29.7 nM |  | 
28 | CAGGGUCGUAUUCAGCCCGUCCACAUGAGGAUCACCCAUGUCAAGGAUAUAGCUUAAAAUACAAACUAGAAGGUGACGCUGGGU | 21.7 nM | 83.8 nM |  | 

Row | Sequence | apparent Kd [1] | apparent Kd [2] | apparent Kd [3] | apparent Kd [4]
29 | CUGUCGAUAUCAGGAUAUCGUUUACAUACAUGAGGAUCACCCAUGUAGAUGAUCAGCCUAAUAUACGAGAAGGGAUAACGAUAG |  |  | 10.2 nM | 9.04 nM
30 | AAUCAUGUCCGAGGAUAUCUGGAAACAUUUUCAAGAGAAGGCGGACAUGAGGAUCACCCAUGUCUCUCCUCAUCAACUACAAAU | 14.6 nM | 89 nM |  | 
31 | CUCAAACAUGAGGAUCACCCAUGUCAGGAUAUGAUACUAUGUACUUCGGUACAUAGUAUCAGAAGGGAUAUGAA | 87.6 nM | 111 nM |  | 
32 | CGAAAUGAUAGAGGAUAUGUUUAACAUGAGGAUCACCCAUGUGACAUGGGAUUAAUAUAUAACUUACAGAAGGCUAUUCAAUCG | 38.7 nM | 52.1 nM |  | 
33 | UAAUAAUAAUAAUAGCAGAAUUACAUGAGGAUCACCCAUGUAUAGGAUAUCGUCAGGAAUACUGACGAGAAGGAUACAUACUGC | 17.8 nM | 25.6 nM |  | 
34 | GGAUAGGACAGAGGAUAUACGGAUAGGAUCUACUAUCUUCUUCAAAUAACAUGAGGAUCACCCAUGUAGAAGGCUGUCCUAUCG | 16 nM | 31.9 nM |  | 
35 | AGCCAAGCAGGAUAUGCACGUAAUAACAUGAGGAUCACCCAUGUGACCGAUUUAUGUUCUGCAGAAGGGCUUGGAA | 60.3 nM | 63.5 nM |  | 
36 | GGAUCGAGUGUGAGGAUAUGCUGGUCCUUGGAUCAGCAGAAGGCACAUGAGGAUCACCCAUGUGAAGACGGUCC | 32.3 nM | 201 nM |  | 
37 | GCAACGCCUGACAUGAGGAUCACCCAUGUUAGAUUGUUAUGUCAGGAUAUUGUCUAGAAACUAGACAAGAAGGGAUGCGUUGCU |  |  | 304 nM | 21.8 nM
38 | GGUAUCCGGCAGGAUAUUGUGAGAAUCUGUAAGCGAGAAGGGCCAACAUGAGGAUCACCCAUGUACCAUUGAGA | 52.3 nM | 45.1 nM |  | 
39 | AAAACGUGAGGAUAUCCAAUAUAUGACAUGAGGAUCACCCAUGUUUCCACUCGUACCUCCGGAGAAGGCACAAUUU | 51.2 nM | 41.7 nM |  | 
40 | CCAGAUUUCACAGGAUAUAUUGAUGACAUGAGGAUCACCCAUGUACCGGCAGUAGAAGGGUGAACGCACGUGACCACGUGCGUG |  |  | 54.1 nM | 14.9 nM
41 | AUGACAUGCACAGGAUAUUAGGCGCAGUACAGAUAAGAAGGGUGGAUCAGCAUACAUGAGGAUCACCCAUGUUGUUGUAACAUG |  |  | 350 nM | 183 nM
42 | GUAAUAAAGAUCCAAUUAUACAACAUGAGGAUCACCCAUGUGCAGGAUAUCGUGUGUUUUUUAUUCGAGAAGGGCAAAUUCAUU | 51.9 nM | 146 nM |  | 
43 | AGCUACGUUUCGUAGCAGCUAGGUGAGGAUAUCCUUAACAUGAGGAUCACCCAUGUAUAGCCAUGGGAGAAGGCGCCUAGAAAG |  |  | 723 nM | 55.3 nM
44 | CGGUAACAUGAGGAUCACCCAUGUGAGGAUAUCGUACGUUCGUCGAAAGACGAUCGUACGAGAAGGCAUGACCG | 47.5 nM | 22.2 nM |  | 
45 | CUAAAAGUCGAGGAUAUGCACCGGCUUUCUGACGCAGAAGGCGACACAUGAGGAUCACCCAUGUCGGUACGCGA | 13.7 nM | 15.8 nM |  | 
46 | UAUAUUAUUAUAGGAUAUGGAUAUGAUGCAUAUCCAGAAGGGUGAUUAUAAUAUUUUCUGUACAUGAGGAUCACCCAUGUUUAU |  |  | 141 nM | 41.6 nM
47 | CGUGCGUAUGUGAGGAUAUGCUGGUCCUUGGAUCGGCAGAAGGCACAUGAGGAUCACCCAUGUGGUGUCGUACU | 238 nM | 32.4 nM |  | 
48 | UCGGCGCGAGGAUAUACGUUUGCGCUUUUUCGUUUUUGUGUACAUGAGGAUCACCCAUGUAGAAGGCGCGCCGC | 16.4 nM | 19.8 nM |  | 
49 | GGUGGACAUGAGGAUCACCCAUGUGAGGAUAUCGGCUAUCUACUCGCUGACGGCUGCUCGAGAAGGCGCAUUGU | 62.1 nM | 58.8 nM |  | 
50 | UCAUACAUUCGAGGAUAUCGGUGAUAACUCUAACGAGAAGGCGAUUUAAAACAUAAUGCUGUAGACAUGAGGAUCACCCAUGUA |  |  | 416 nM | 146 nM
51 | UCAGGUGGAGGAUAUACAGCUCGAUCCUGUAAUAAAACGGCACAUGAGGAUCACCCAUGUAGAAGGCCACAAUA | 25.7 nM | 126 nM |  | 
52 | UUAAAUCAUGUAGGAUAUGCAUGGCGAAGCUACGCAGAAGGACAUGAGGAUCACCCAUGUUAUAGCUACCAAGUAAGGUGGCAA | 77.9 nM | 236 nM |  | 
53 | ACUGGAGCAGGAUAUAUAUGACGUGCUUCGGCACGAAGAUCACAUGAGGAUCACCCAUGUAGAAGGGCUCCAGU | 106 nM | 813 nM |  | 
54 | GUGGAGUAAGGAUAUACAUGAGGAUCACCCAUGUGAGGGUAUGAGAAGGGAAUGAGAGGUAGAAGGUACGAGGG | 172 nM | 107 nM |  | 
55 | UAGUCGGAGACAGGAUAUGUGACUGCAUAGUGCACAGAAGGGUCUACAUGAGGAUCACCCAUGUCACCGACCACCAAACAACAA |  |  | 552 nM | 33.3 nM
